PPC-1+TRAIL kill: compounds killing PPC-1 cancer cells with TRAIL present (potentiator screen, no TRAIL-free arm). PPC-1 cells + TRAIL, ATPLite viability luminescence. 0.41% of 220,000 active. cell killing (% activity), % at 4 µM or 5 µM;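 active = cell killing above 50% in the first pass at 4 µM, then a duplicate retest at 5 µM averaging 50% or more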
FLuc inhib CS: counter-screen for luciferase assay inhibitors: firefly luciferase inhibition | P08659 | ATPLite firefly luciferase biochemical luminescence, 10 min | inhibition, % at 10 µM | 1.5% of 200,000 active;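 active = inhibition above about 50% when tested at 10 µM, limit read from the data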
Target sequence (P08659 whole entry, looked up): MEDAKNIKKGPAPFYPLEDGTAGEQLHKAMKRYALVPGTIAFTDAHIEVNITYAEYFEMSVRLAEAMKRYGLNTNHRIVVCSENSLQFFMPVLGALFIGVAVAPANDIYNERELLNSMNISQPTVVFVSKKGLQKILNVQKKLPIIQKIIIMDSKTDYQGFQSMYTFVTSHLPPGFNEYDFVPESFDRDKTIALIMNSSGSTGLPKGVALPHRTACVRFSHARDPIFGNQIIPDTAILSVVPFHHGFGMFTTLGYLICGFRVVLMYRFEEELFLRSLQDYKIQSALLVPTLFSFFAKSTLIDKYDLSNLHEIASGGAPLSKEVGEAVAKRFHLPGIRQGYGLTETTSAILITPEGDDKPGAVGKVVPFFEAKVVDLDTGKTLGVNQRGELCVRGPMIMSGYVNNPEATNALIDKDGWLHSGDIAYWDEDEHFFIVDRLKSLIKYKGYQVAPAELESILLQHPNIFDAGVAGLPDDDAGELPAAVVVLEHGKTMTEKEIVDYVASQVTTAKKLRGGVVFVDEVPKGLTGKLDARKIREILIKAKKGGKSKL
TRAIL sens C8: sensitizes caspase-8 expressing cells to TRAIL; NB7+C8 cells + TRAIL, ATPlite viability luminescence; inhibition (viability loss, TRAIL sensitization), % at 10 µM; AID 624354; 1% of 360,000 active;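 active = compounds causing at least 50% loss of cell viability in the single-dose screen, relative to plate controls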
FLuc stim CS: affects firefly luciferase, flagging false hits in luciferase stimulation screens; AID 1027; ATPlite luciferase biochemical, luminescence, 10 min; 0 = ATP-free wells, 1 = DMSO control; 200,000 tested, under 10 active; activation factor at 10 µM; P08659;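 active = luciferase activation factor, scaled between plate controls, of at least 2 with compound at 10 µM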
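assay system = Luciferase/luciferin detection reagent, cell-free biochemical luciferase assay | also added = ATP substrate | times = 10 min post-reagent at room temperature | measured by = luminescence from luciferase reaction | measure = luciferase activation, seen as luminescence increase over controls | benchmarks = low control with PBS replacing ATP, high control enzyme plus ATP without compound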
Of the large screens only hits and unclear results are named; the others gave an inactive call; ! = not active in a repeat. In the library only some 1.6% were active in any assay of this set; here they are far more common.

O=C1c2ccccc2C(Nc2cccnc2)N1Cc1ccc2c(c1)OCO2 (configuration not stated)	PPC-1+TRAIL kill 64.7
O=C(Nc1nc2ccccc2[nH]1)c1ccccc1O	TRAIL sens C8 49 (no result: PPC-1+TRAIL kill, FLuc inhib CS, FLuc stim CS)
CC1(C(=O)NS(=O)(=O)c2ccc(Cl)cc2)CCN1C(=O)C1(c2ccc(Cl)cc2)CCC1 (configuration not stated)	none (no result: PPC-1+TRAIL kill, FLuc inhib CS, FLuc stim CS)
CN(C(=O)CSc1nnc(NC2CCCCC2)s1)C1CCS(=O)(=O)C1 (configuration not stated)	none
CCOc1cc(C(=O)OCc2ccc(OC)cc2)ccc1OCC(=O)N1CCOCC1	none (no result: PPC-1+TRAIL kill, FLuc inhib CS, FLuc stim CS)
C/C(=N\OC(=O)c1ccc(Cl)cc1)c1nccs1	FLuc inhib CS 72
Cc1cccc(C(=O)OCc2cncs2)c1	none
N/C(=N\OC(=O)c1ccc(Cl)cc1)c1ccc(Cl)cc1	TRAIL sens C8 88
Cc1ccc(S(=O)(=O)c2nnn3c2nc(NC2CCN(Cc4ccccc4)CC2)c2ccccc23)cc1C	TRAIL sens C8 88 (no result: PPC-1+TRAIL kill, FLuc inhib CS, FLuc stim CS)
O=c1[nH]c2ccccc2nc1/C=C/c1ccc(Cl)cc1	FLuc inhib CS 70, TRAIL sens C8 73
CCC(=O)OCC(=O)N=c1sccn1Cc1ccc(C)cc1	none (no result: PPC-1+TRAIL kill, FLuc inhib CS, FLuc stim CS)
CCSc1nnc(NC(=O)c2ccc3c(c2)OCO3)s1	none
CC(=O)n1cc(N(C(=O)CCl)c2ccc([N+](=O)[O-])cc2)c2ccccc21	TRAIL sens C8 72.3 (no result: FLuc inhib CS, FLuc stim CS)
O=C(N/N=C/c1ccc(Br)s1)c1ccccn1	FLuc inhib CS 66, TRAIL sens C8 52
c1ccc(-c2nc3ccccc3[nH]2)cc1	none (no result: PPC-1+TRAIL kill, FLuc inhib CS, FLuc stim CS)
O=C(Nc1ccc2nc(-c3ccccn3)[nH]c2c1)C1CCCCC1	FLuc inhib CS 63, TRAIL sens C8 53
COc1ccc(-c2noc(CCC(=O)NC3CCCCC3)n2)cc1OC	none
Clc1ccc2nc(-c3ccccc3)cn2c1	TRAIL sens C8 63.2 (no result: PPC-1+TRAIL kill, FLuc inhib CS, FLuc stim CS)
CCN(CC)CCCNc1oc(-c2ccccc2[N+](=O)[O-])nc1C#N	none (no result: FLuc inhib CS, FLuc stim CS)
COc1ccc(C(=O)Nc2ccccc2C(=O)N/N=C/c2ccco2)cc1	FLuc inhib CS 97, TRAIL sens C8 84
O=C(Nc1ccc(N2CCCC2)c(Cl)c1)c1ccc([N+](=O)[O-])o1	TRAIL sens C8 88
O=S(=O)(Nc1cccc(-n2cnnn2)c1)c1ccccc1C(F)(F)F	none (no result: PPC-1+TRAIL kill, FLuc inhib CS, FLuc stim CS)
CCOC(=O)c1ccc(S(=O)(=O)N2CCC(C(=O)NCC3CCCCC3)CC2)cc1	none (no result: PPC-1+TRAIL kill, FLuc inhib CS, FLuc stim CS)
CCC(=O)OCC(=O)N=c1sccn1Cc1ccccc1Cl	none (no result: PPC-1+TRAIL kill, FLuc inhib CS, FLuc stim CS)
CC1CCC(C(C)C)C(OC(=O)Cn2c(-c3ccccc3)[n+](C)c3ccccc32)C1 (configuration not stated)	TRAIL sens C8 58!
O=c1[nH][nH]c2c1[C@H](c1ccccc1)O[C@H](C1CCCCC1)C2	none (no result: PPC-1+TRAIL kill, FLuc inhib CS, FLuc stim CS)
Cc1ccc(C(=O)NCc2ccccn2)cc1NC1=NC2CS(=O)(=O)CC2S1 (configuration not stated)	none (no result: PPC-1+TRAIL kill, FLuc inhib CS, FLuc stim CS)
CCOc1ccc(OCC(=O)N(CCC2=CCCCC2)c2c(N)n(Cc3ccccc3)c(=O)[nH]c2=O)cc1	TRAIL sens C8 56 (no result: PPC-1+TRAIL kill, FLuc inhib CS, FLuc stim CS)
CC[C@H](C)[C@@H](CNC)NC[C@@H](Cc1ccc(O)cc1)NCC(C)(C)C	none (no result: PPC-1+TRAIL kill, FLuc inhib CS, FLuc stim CS)
CCOC(=O)C(CC)c1cc2n(c(=O)c1C#N)CCC21OCCO1 (configuration not stated)	none (no result: PPC-1+TRAIL kill, FLuc inhib CS, FLuc stim CS)
O=C(CSc1ccccn1)Nc1nonc1[N+](=O)[O-]	TRAIL sens C8 54 (no result: PPC-1+TRAIL kill, FLuc inhib CS, FLuc stim CS)
CC(=O)Nc1cccc(-c2cn3ccc(C)cc3n2)c1	FLuc inhib CS 76.3
COc1ccc2sc(N(CCCN(C)C)C(=O)c3ccc(S(=O)(=O)N4CCCC4)cc3)nc2c1	none (no result: PPC-1+TRAIL kill, FLuc inhib CS, FLuc stim CS)
O=C(Nc1ccc(N2CCCC2)c(Cl)c1)c1ccco1	FLuc inhib CS 77, TRAIL sens C8 55
Nc1nccc(-c2cc(-c3ccc(Cl)cc3Cl)no2)n1	TRAIL sens C8 69 (no result: FLuc inhib CS, FLuc stim CS)
Cc1ccc(N2C(=O)N(CC(=O)Nc3ccc(C)cc3Cl)C(=O)C2C)cc1 (configuration not stated)	none (no result: PPC-1+TRAIL kill, FLuc inhib CS, FLuc stim CS)
Cc1onc(-c2c(F)cccc2Cl)c1C(=O)Nc1nc2ccccc2[nH]1	TRAIL sens C8 49
CCN1CCN(c2ccc(S(=O)(=O)N3CCCCC3)cc2NC(=O)/C=C/c2ccc(OC(F)F)cc2)CC1	TRAIL sens C8 56.4 (no result: PPC-1+TRAIL kill, FLuc inhib CS, FLuc stim CS)
CC(/C=C/c1ccc(N(C)C)cc1)=N\N=C(/N)SC1CC(=O)N(c2ccc(C(=O)O)cc2)C1=O (configuration not stated)	PPC-1+TRAIL kill 54, FLuc inhib CS 69
CC(=O)c1cn(Cc2ccccc2)c(=O)n(Cc2ccc(F)cc2)c1=O	FLuc inhib CS 79
N#CCCN(C(=O)COC(=O)C1CCN(S(=O)(=O)c2ccccc2C(F)(F)F)CC1)c1ccccc1	none (no result: PPC-1+TRAIL kill, FLuc inhib CS, FLuc stim CS)
COc1cc2c(cc1OC)-c1nnc(C)n1C(C)(C)C2	PPC-1+TRAIL kill 66
O=C(/C=C/c1ccccc1Cl)Nc1cccc(S(=O)(=O)NC2=NCCCCC2)c1	FLuc inhib CS 71
COc1ccc(/C=C/c2nc3sc4c(c3c(=O)o2)CCC4)cc1	none (no result: PPC-1+TRAIL kill, FLuc inhib CS, FLuc stim CS)
CNC[C@H]1OCc2ccccc2-c2ccccc2C(=O)N([C@H](C)CO)C[C@H]1C	none (no result: PPC-1+TRAIL kill, FLuc inhib CS, FLuc stim CS)
O=C(Nc1ccc2c(c1)CCC2)c1ccccc1	FLuc inhib CS 62
